MLL AF4-AF9 inh: inhibitors of human MLL-AF4/AF9 interaction; inhibition, % at 10 µM; AlphaScreen, biotin-AF4 peptide binding to FLAG-AF9; 0.47% of 350,000 active; P42568;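 active means every replicate reaching a set inhibition limit, whatever the replicate mean, cut at about 25% in these data; inconclusive means mean inhibition reaches that limit but some replicates miss it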;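 further: 0% = plate neutral control median and 100% = total signal loss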
S100A4 MyoIIA: blocks human S100A4 binding to myosin IIA peptide. S100A4/TAMRA-MyoIIA peptide fluorescence polarization. AID 652163. 0.14% of 360,000 active. inhibition, % at 10.7 µM;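 active means mean inhibition of at least 70% across replicates, with every replicate also reaching that level; inconclusive means mean inhibition reaches 70% but some replicates fall short; inactive means mean inhibition below 70%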
Target sequence (P26447 whole entry, looked up): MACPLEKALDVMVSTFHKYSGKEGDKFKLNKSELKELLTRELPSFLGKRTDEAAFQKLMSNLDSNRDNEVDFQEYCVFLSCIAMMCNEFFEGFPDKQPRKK
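assay system = human S100A4 monomer with TAMRA-labelled myosin IIA peptide | also added = labelled myosin peptide probe, 5 nM | incubation = 5 min between mix addition and reading | control set = DMSO and TFP controls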
DENV2 CPE: inhibitors of DENV2 cytopathic effect; 1.7% of 350,000 active; CPE inhibition, % at 9.99 µM; DENV2-infected cells, cytopathic effect rescue, plate reader; in the data active means CPE inhibition above about 20%, passing the limit was not always enough; inconclusive means no clear call, values can overlap the other calls; tested in BHK-21 cells;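 further: 0% = median of neutral control wells and 100% = median of positive control wells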
CaV13 ICDI inh: Primary screen for inhibitors of IQ motif and Ca2+-dependent inactivation inhibitor domain binding in CACNA1D, Förster resonance energy transfer in living cells, … | HEK cells, CFP/YFP FRET ICDI-IQ, plate reader, 10 min; percent FRET-ratio fall versus neutral wells | inhibition, % at 12.3 µM | 0.098% of 340,000 active | AID 743397;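 active means mean replicate inhibition of at least 30% and at least 1% of replicates passing that level; inconclusive means only one of the two criteria is met; inactive means neither criterion is met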;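 further: 0% = median of the neutral control wells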
SIRT5 inh: blocks human SIRT5 desuccinylation of peptide | Q9NXA8 | Purified SirT5, succinyl-peptide AMC, trypsin-coupled fluorescence | inhibition, % at 15 µM | 1.1% of 330,000 active | AID 652115; in the data active means inhibition above about 15%; inconclusive means no clear call, values can overlap the other calls
Target sequence (Q9NXA8 whole entry, looked up): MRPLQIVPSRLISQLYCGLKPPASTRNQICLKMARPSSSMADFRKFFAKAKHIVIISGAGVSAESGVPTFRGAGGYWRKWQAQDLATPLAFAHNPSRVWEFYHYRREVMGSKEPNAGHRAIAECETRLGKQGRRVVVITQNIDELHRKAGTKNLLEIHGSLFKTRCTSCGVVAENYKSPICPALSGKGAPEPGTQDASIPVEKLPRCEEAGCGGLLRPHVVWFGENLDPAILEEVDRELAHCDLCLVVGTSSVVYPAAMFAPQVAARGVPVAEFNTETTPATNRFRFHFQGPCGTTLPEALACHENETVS
The depositor's hits bear a star; ? = inconclusive; . = no result given; + = active, no number; ! = not confirmed by another sample. Hits are enriched below; roughly 2.7% of the tested compounds scored in any of these assays.

SMILES	MLL AF4-AF9 inh	S100A4 MyoIIA	DENV2 CPE	CaV13 ICDI inh	SIRT5 inh
CCOc1cc(CNCCCN2CCOCC2)cc(Br)c1OCc1ccccc1Cl	18.8	-4.5	-8.5	-1.0	1.6
C[C@@H]1CN([C@H](C)CO)C(=O)c2cccc(NC(=O)C3CC3)c2O[C@@H]1CN(C)C(=O)Nc1ccc(C(F)(F)F)cc1	-1.2	1.6	-1.7	.	2.9
COc1ccc2c(c1)c1nnc(SCC(=O)Nc3ccccc3F)nc1n2C	-1.7	1.0	51.1*	-1.6	-4.8
C[C@H](CO)N1C[C@H](C)[C@H](CN(C)C(=O)Nc2ccc(F)cc2)Oc2cc(/C=C/c3ccccc3)ccc2S1(=O)=O	0.7	6.2	-8.0	.	20.8*
C[C@@H]1CN([C@H](C)CO)C(=O)c2cc(C#Cc3ccccc3)cnc2O[C@@H]1CN(C)C(=O)c1ccccc1F	3.1	74.4*	-5.6	.	1.2
C[C@@H]1CCCCO[C@H](CN(C)C(=O)Nc2ccc(C(F)(F)F)cc2)[C@@H](C)CN([C@H](C)CO)C(=O)c2cc(NS(=O)(=O)c3ccc(F)cc3)ccc2O1	2.0	-4.0	21.4*	.	-2.1
CCN1/C(=C/c2sc(-c3ccccc3C)c[n+]2C)Sc2ccccc21	3.3	2.2	-2.7	+	0.3
CN(C)c1ccc(/C=C/c2ccc3c4ccccc4ccc3[n+]2-c2ccccc2)cc1	94.5*	155.8*	.	7.8	1.4
CCN1C(=NCCCCO)N[C@@H](c2cccc(C(F)(F)F)c2)C(C(=O)OC)=C1C	0.2	-0.2	32.6*	-4.2	.
O=C(C[C@H]1CC[C@@H](NS(=O)(=O)c2ccc(F)cc2)[C@@H](CO)O1)NCc1ccncn1	-1.2	-5.4	-11.9	.	-4.7
CN(C)/C=C/C(=O)c1c(F)cccc1F	3.2	-7.8	17.4	93.9*	2.0
C[C@H](CO)N1C[C@H](C)[C@@H](CN(C)C(=O)Nc2ccccc2)Oc2c(NC(=O)c3ccncc3)cccc2C1=O	-0.6	1.7	42.1*!	-4.2	-0.4
O=C(Nc1ccncc1)Nc1cccc(C(F)(F)F)c1	-8.3	-4.9	-4.8	-5.7	-1.1
C[C@H](CO)N1C[C@H](C)[C@H](CN(C)Cc2cncnc2)Oc2ncc(-c3ccc(C#N)cc3)cc2C1=O	-3.7	-0.9	-0.4	.	-4.1
COc1ccc(CN(C)C[C@H]2OCCCC[C@@H](C)Oc3ccc(NC(=O)Nc4ccccc4)cc3C(=O)N([C@H](C)CO)C[C@@H]2C)cc1	.	.	6.9	.	.
CO[C@@H]1CN(C)C(=O)c2ccc(NS(=O)(=O)c3ccc(F)cc3)cc2OC[C@H](C)NC[C@H]1C	-2.2	-0.5	13.4	.	-3.4
Cc1ccc(S(=O)(=O)N(C)C[C@@H]2Oc3ccc(NC(=O)NC4CCCCC4)cc3CC(=O)N([C@@H](C)CO)C[C@@H]2C)cc1	1.9	-0.5	35.3*	.	-4.5
O=C(COc1ccc(-c2nnco2)cc1)NCc1ccccc1Cl	-0.8	0.1	42.9*	-4.9	0.9
CC(C)NC(=O)N1[C@@H]2c3cccc(=O)n3C[C@@H]2[C@@H](CO)[C@@H]1C(=O)N1CCC(Cc2ccccc2)CC1	-24.5	6.2	7.9	.	5.1
COc1ccccc1-c1cnc2c(c1)C(=O)N([C@@H](C)CO)C[C@@H](C)[C@@H](CN(C)Cc1cccc(F)c1)O2	1.8	1.5	-10.2	.	2.7
CCCCn1nnnc1C1(C)CCC(=O)N1CCOc1ccccc1 (configuration not stated)	-2.6	2.0	65.5*	-9.1	.
CCCNC(=O)N1C[C@H](O)COC[C@@H]2O[C@@H](CC(=O)N3CCOCC3)CC[C@H]21	-2.6	7.2	107.8*	.	-0.4
COc1cc(Cl)cc(C(c2c(C(=O)O)[nH]c3ccccc23)c2c(C(=O)O)[nH]c3ccccc23)c1O	-4.7	-2.7	5.8	-1.5	3.1
COc1ccc(S(=O)(=O)N2CCCCC2C)cc1 (configuration not stated)	29.1*	-2.2	14.6	-3.5	-4.7
CCNC(=O)c1cc2c(c(-c3cccc(-c4cccc(C(=O)N(C)C)c4)c3)n1)[C@@H](CCO)N([S@](=O)C(C)(C)C)C2	-7.0	-18.2	2.8	.	0.7
SMILES	MLL AF4-AF9 inh	S100A4 MyoIIA	DENV2 CPE	CaV13 ICDI inh	SIRT5 inh
COC(=O)COc1ccc2c(c1)O/C(=C\c1cccc([N+](=O)[O-])c1)C2=O	-0.5	3.8	-5.8	-2.6	-0.6
CO[C@H]1CN(C)C(=O)c2ccc(NC(=O)NC(C)C)cc2OC[C@H](C)N(C(=O)C2CCC2)C[C@@H]1C	-1.3	?	-8.7	.	-2.4
O=S(=O)(c1ccccc1)N1CCCCN2[C@@H](CO)[C@H](c3ccc(C#Cc4ccccc4)cc3)[C@@H]2C1	-1.0	5.0	22.4*	.	4.3
C[C@H](CO)N1C[C@H](C)[C@@H](CN(C)S(C)(=O)=O)OCCCC[C@H](C)Oc2ccc(NC(=O)Nc3ccc(F)cc3)cc2C1=O	.	.	26.3*	.	.
COc1ccc(-c2cn(CC[C@H]3CC[C@@H](NC(=O)CCN4CCCCC4)[C@@H](CO)O3)nn2)cc1	2.3	-0.6	0.7	.	-2.7
CN(C(=O)COC(=O)c1ccc(S(=O)(=O)N2CCOCC2)cc1)c1ccccc1	-1.1	1.9	80.8*	-6.2	-0.2
CC(C)[C@H](NC(=O)c1ccco1)C(=O)N1CCC[C@H]1C(=O)NCc1ccccc1	.	-3.2	3.7	-2.6	3.2
COc1ccc(S(=O)(=O)N(C)C[C@@H]2Oc3c(NC(=O)CCCCCC(=O)Nc4ccccc4N)cccc3C(=O)N([C@H](C)CO)C[C@H]2C)cc1	-2.4	55.9	32.1*	.	1.9
Fc1cccc(NC(=S)N2CCCC2)c1	1.2	0.5	2.4	-5.2	15.2*
COc1ccccc1CNC(=O)C[C@@H]1C[C@H]2c3cc(NC(=O)NC4CCCC4)ccc3O[C@H]2[C@@H](CO)O1	-1.2	9.5	5.6	.	-1.6
O=C(C[C@H]1CC[C@@H]2[C@H](COC[C@H](O)CN2S(=O)(=O)c2ccccc2)O1)NCCN1CCCC1	1.8	20.6	27.7*	.	2.9
CO[C@@H]1CN(C)C(=O)c2ccc(NC(=O)c3ccc4c(c3)OCO4)cc2OC[C@H](C)N(CC2CC2)C[C@H]1C	-2.5	-16.3	-11.9	.	.
CCOC(=O)Nc1ccc(N2CCOCC2)c(S(=O)(=O)N2CCOCC2)c1	1.6	-3.6	26.2*	-5.6	-1.5
CCCN(CCC)CCN1CCN(C(=O)[C@H](CCc2ccccc2)NC(=O)[C@H]2O[C@@H](n3cnc4c(N)ncnc43)[C@H](O)[C@@H]2O)CC1	.	-16.3	-5.7	-8.6	29.4*
COc1ccc(-c2nc3ccccc3nc2-c2ccccc2)cc1OC	-0.4	4.2	-5.5	-21.7	16.9*

From PubChem
